The source of these data is ChEMBL document CHEMBL4765447, “Design, synthesis and biological evaluation of diamino substituted cyclobut-3-ene-1,2-dione derivatives for the treatment of drug-resistant tuberculosis” (Eur J Med Chem, 2020).

Assay [1] in a line: Ratio of MIC for inhibition of ATP synthase in bedaquiline-resistant Mycobacterium tuberculosis to MIC for inhibition of ATP synthase in Mycobacterium tuberculosis H37Rv. In outline: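 Ratio of alamar-blue MIC against the bedaquiline-resistant strain to MIC against H37Rv, both measured in the 7-day microplate alamar blue assay.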
The test system of assay [2] is Mycobacterium tuberculosis. The assay can be described thus: Inhibition of ATP synthase in multi-drug resistant Mycobacterium tuberculosis clinical isolate 13946 assessed as reduction in bacterial growth incubated for 7 days by microplate alamar blue assay. The conditions noted are these: time 7.0 day. In outline: (§1)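 Microplate alamar blue assay. Strains grown to late log phase in 7H9 broth with 0.2% glycerol, 0.05% Tween 80 and 10% ADC, then washed, filtered (8 µm) and frozen. Twofold compound dilutions with 2×10^5 CFU per well at 37 °C. On day 7, Tween 80 and alamar blue added; after 16–24 h, fluorescence read at 530/590 nm. MIC is the lowest concentration giving ≥90% fluorescence reduction versus bacterium-only controls.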
(The colour change of resazurin is a common sign of viable cells or microbes.)

For assay [3], the system named is Mycobacterium tuberculosis. The assay can be described thus: Inhibition of ATP synthase in multi-drug resistant Mycobacterium tuberculosis clinical isolate 14862 assessed as reduction in bacterial growth incubated for 7 days by microplate alamar blue assay. Conditions: time 7.0 day. In outline: as §1
Assay [4] deals with Mycobacterium tuberculosis. Description: Inhibition of ATP synthase in bedaquiline-resistant Mycobacterium tuberculosis assessed as reduction in bacterial growth incubated for 7 days by microplate alamar blue assay. Conditions: time 7.0 day. The essentials:
as §1

Values after ≈ are worked out from the molar mass of the structure shown.

With `Cc1cc(Nc2c(NCc3ccccn3)c(=O)c2=O)ccc1N1CCSCC1`, the Ratio in assay [1] was found to be 5.7. Also, the MIC=>90 in assay [2] stood at 0.257 µg/mL (≈ 0.651 µM); in assay [3], 0.207 µg/mL (≈ 0.525 µM); in assay [4] it was 4.85 µg/mL (≈ 12.3 µM).
In the case of `O=c1c(NCc2ccccn2)c(-c2ccc(N3CCOCC3)cc2)c1=O`, in assay [1], the Ratio turned out to be 14.9. The figures for the MIC=>90 in assay [2], in assay [3] and in assay [4] were 0.107 µg/mL (≈ 0.306 µM), 0.114 µg/mL (≈ 0.326 µM) and 3.02 µg/mL (≈ 8.63 µM), respectively.
With `O=c1c(NCc2ccccn2)c(Nc2ccc3c(c2)CCC3)c1=O`, the results for the MIC=>90 in assay [2] and in assay [3] were 0.903 µg/mL (≈ 2.83 µM) and 0.94 µg/mL (≈ 2.94 µM), respectively.
On the same counts, the results for `O=C1CCCc2cc(Nc3c(NCc4ccccn4)c(=O)c3=O)ccc21` are 0.488 µg/mL (≈ 1.4 µM) and 0.895 µg/mL (≈ 2.58 µM).
Consider `NNC(=O)c1ccncc1`, for which the MIC=>90 is 2.26 µg/mL (≈ 16.5 µM) in assay [2], more than 10 µg/mL in assay [3] and 0.052 µg/mL (≈ 0.379 µM) in assay [4].
As to `O=c1c(NCc2ccccn2)c(Nc2ccc3scnc3c2)c1=O`, the MIC=>90 in assay [2] was determined as 3.53 µg/mL (≈ 10.5 µM); in assay [3], 3.37 µg/mL (≈ 10 µM).
As for `COc1nc2ccc(Br)cc2cc1[C@@H](c1ccccc1)[C@@](O)(CCN(C)C)c1cccc2ccccc12`, the Ratio in assay [1] amounted to 62. For the same molecule, the MIC=>90 in assay [4] was 2.23 µg/mL (≈ 4.02 µM).
`O=c1c(NCc2ccccn2)c(Nc2ccc3c(c2)OCO3)c1=O`: in assay [1], the Ratio amounted to 7.5. Also, the MIC=>90 turned out to be 0.47 µg/mL (≈ 1.45 µM) in assay [2], 0.499 µg/mL (≈ 1.54 µM) in assay [3] and 3.76 µg/mL (≈ 11.6 µM) in assay [4].
`CO[C@H]1/C=C/O[C@@]2(C)Oc3c(C)c(O)c4c(O)c(c(/C=N/N5CCN(C)CC5)c(O)c4c3C2=O)NC(=O)/C(C)=C\C=C\[C@H](C)[C@H](O)[C@@H](C)[C@@H](O)[C@@H](C)[C@H](OC(C)=O)[C@@H]1C`: the MIC=>90 in assay [2] is more than 10 µg/mL; in assay [3], 9.32 µg/mL (≈ 11.3 µM).
